# From PubChem BioAssay
# Rad51 HR inh = Rad51 (human) homologous recombination inhibition; Q06609; hRad51 DNA strand exchange, fluorescence dequenching; inhibition, % at 10 µM; hit rate 0.085% among 200,000;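 active = inhibition above 40% at the single screening dose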;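 note: 0% = DMSO control wells and 100% = blanks with heterologous ssDNA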
# Target sequence (Q06609 whole entry, looked up): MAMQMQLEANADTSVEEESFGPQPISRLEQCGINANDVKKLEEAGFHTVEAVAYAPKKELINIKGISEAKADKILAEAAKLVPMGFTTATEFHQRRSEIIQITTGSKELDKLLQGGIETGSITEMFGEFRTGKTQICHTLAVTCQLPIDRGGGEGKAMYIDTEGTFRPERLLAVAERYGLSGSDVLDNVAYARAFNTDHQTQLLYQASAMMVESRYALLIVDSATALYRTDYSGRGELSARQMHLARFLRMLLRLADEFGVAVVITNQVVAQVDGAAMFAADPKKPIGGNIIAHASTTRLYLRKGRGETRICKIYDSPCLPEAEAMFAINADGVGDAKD
#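 Test system: preformed human Rad51 ssDNA filaments. Compound dosing: single dose, 10 µM final compound. Incubation: filaments 15 min 37 °C, then compound 30 min. Technique: FRET fluorescence dequenching, excitation 485 nm, emission 520 nm. Read-out basis: percent inhibition from fluorescence, normalised to plate control and blank means. Benchmarks: plate controls and plate blanks.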
# WT yeast gro inh = growth inhibition of WT yeast, mitochondrial fusion screen | mitochondrial fusion phenotypic screen, WT strain | inhibition, % at 10 µM | hit rate 2.1% among 190,000; in the data active = inhibition above about 58%; tested in S. cerevisiae
# Autophagy HCS = modulators of autophagy | MEF GFP-LC3 puncta imaging; test concentration mostly 10 µM | calls only at 10 µM (by protocol) | hit rate 0.98% among 190,000;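 active = percentage of spot-positive cells more than 3 SD above its plate mean, without a fluorescence outlier flag or 80% toxicity; inconclusive = no clear call, values can overlap the other calls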;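 note: spot-positive cell cutoff set from DMSO-treated cells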
# SKKanGAS inh = blocks kanamycin growth of S. pyogenes SKKanGAS strain; BacTiter-Glo, 6 h; inhibition, % at 7.5 µM; hit rate 1.3% among 300,000; AID 1662;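 active = mean replicate score, as percent of positive control median, at least 50; inconclusive = mean below 50 but one replicate at or above 50; inactive = mean and every replicate below 50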;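 note: strain carries kanamycin resistance gene driven by streptokinase promoter and grows in 40 µg/ml kanamycin; loss of luminescence reflects streptokinase promoter inhibition or plain growth inhibition; 0% = median of DMSO wells and 100% = positive control at its reference dose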
# Ins promoter up = MIN6 insulin promoter up-regulation; MIN6 insulin promoter-GFP reporter, high-content imaging; active compounds read high; z-score at 5 µM; hit rate 0.3% among 190,000;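 active = z-score above 3 at 5 µM with at least 500 cells counted in the well; inconclusive = wells under 500 cells, flagged as cytotoxic or low count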
# Cl transport mod = modulates chloride dependent transport by human KCC2 | Q9H2X9 | KCC2 cells, thallium flux FluoZin-2 fluorescence | B-score of Tl+ flux slope (higher = more flux/activation; lower = inhibition) at 10 µM | hit rate 2.2% among 190,000;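 active = thallium flux slope and its plate-corrected score both differing from the plate sample mean at a set confidence after two filtering rounds, in either direction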;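 note: slope of fluorescence scaled to starting intensity during 10 to 20 s after thallium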
# KCC2 sec1 = confirmation of human KCC2 transport modulators; normalised thallium flux (F/F0 slope) at 10 µM; hit rate 15% among 3,700; HEK293-KCC2, thallium flux, FluoZin2 fluorescence; active compounds read high; shares compounds with Cl transport mod;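 active = thallium flux slope above the same plate's solvent-only control mean plus 3 SD; inconclusive = the two replicate wells disagree; inactive = no significant difference from solvent-only control wells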
# KCC2 bumet counter = thallium flux persisting under bumetanide in KCC2 cells, counter-screen secondary assay; shares compounds with Cl transport mod; HEK293-KCC2 + bumetanide/ouabain, thallium flux FluoZin2; active compounds read high; normalized thallium flux at 10 µM; hit rate 49% among 3,700; AID 1714;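 active = thallium entry rate above the same plate's blocked-transporter control wells by more than 3 SD; inconclusive = the two repeat wells disagree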;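 note: raw slope of fluorescence over initial fluorescence between 10 and 20 s after thallium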
# KCC2 sec2 = KCC2 (human) modulation, second secondary assay | shares compounds with Cl transport mod | HEK293-KCC2, thallium flux FluoZin2 fluorescence; actives lie on both sides; F/F0 rise rate, 10–20 s post-thallium | normalized thallium flux at 10 µM | hit rate 23% among 3,700 | AID 1715;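 active = thallium flux slope more than 3 SD above or below the plate's solvent-only control mean, mostly below; inconclusive = the two repeat wells disagreed; inactive = no significant shift from solvent-only controls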;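 note: raw slope with 0.1% DMSO as baseline and bumetanide as block control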
# HEK counter1 = parental HEK flux effect, counter-screen; shares compounds with Cl transport mod; hit rate 46% among 3,700; HEK293 parental cells, thallium flux FluoZin2, ouabain; baseline-ratio fluorescence slope, 10–20 s after thallium; thallium flux rate (normalised fluorescence) at 10 µM; AID 1716;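 active = thallium flux rate significantly above the same plate's solvent-only control wells, beyond their mean plus 3 SD; inconclusive = the two replicate wells gave conflicting results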
# KCC2 ouabain = KCC2 (human) modulation, ouabain retest; HEK293-KCC2, thallium flux FluoZin2 fluorescence; bidirectional: low = inhibitor, high = activator; shares compounds with Cl transport mod; AID 1717; raw Tl+ flux slope (below DMSO = inhibition, above = activation) at 10 µM; hit rate 48% among 3,700;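 active = thallium flux slope beyond 3 SD from same-plate DMSO control mean in most replicates, usually higher, sometimes lower; inconclusive = repeat tests gave conflicting results; inactive = no significant difference from controls in most replicates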;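 note: slope of initial-normalized fluorescence between seconds 10 and 20 after thallium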
# HEK293 Tl flux2 = counter-screen for KCC2 modulators: effect in parental HEK293 cells; shares compounds with Cl transport mod; thallium flux FluoZin-2 fluorescence slope; thallium flux slope at 10 µM; hit rate 33% among 3,700; AID 1718;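 active = thallium flux slope above the same plate's solvent-control mean plus 3 SD in both duplicate wells; inconclusive = duplicate wells that disagreed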;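 note: run without ouabain in cells lacking the KCC2 cotransporter; slope of fluorescence scaled to its starting value between 10 and 20 s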
# An asterisk follows results filed as active; i = inactive; u = inconclusive; x = no result shown. Shown are actives, neighbours in structure and some others; about 4.2% of the full set was active somewhere.
SMILES,Rad51 HR inh,WT yeast gro inh,Autophagy HCS,SKKanGAS inh,Ins promoter up,Cl transport mod,KCC2 sec1,KCC2 bumet counter,KCC2 sec2,HEK counter1,KCC2 ouabain,HEK293 Tl flux2
COCCN(C(=O)c1snc(C(N)=O)c1N)C(C(=O)NC1CCCCC1)c1ccc(F)cc1 (centres undefined),x,x,x,-1,x,x,x,x,x,x,x,x
O=S1(=O)N=C(N2CCN(Cc3ccccc3)CC2)c2ccccc21,-6,-7,i,-3,0.09,-6*,0.0065,0.0044,0.024*,0.008,u,0.011
CC(C)CCN1CCN(Cc2nc(-c3ccc(F)cc3)cs2)CC1CCO (centres undefined),x,2,i,0,-1,x,x,x,x,x,x,x
CCOC(=O)c1ccc(NC(=O)CN2C(=O)C3C4C=CC(C4)C3C2=O)cc1 (centres undefined),-2,-5,i,-2,0.99,x,x,x,x,x,x,x
O=C(NNc1nc(-c2ccccc2)cs1)c1ccco1,1,11,i,6,-0.06,-6.2*,u,u,0.019*,u,0.012*,0.01
CCOc1ccccc1C1C(C#N)=C(N)Oc2n[nH]c(CC)c21 (centres undefined),6,-3,i,-11,-0.16,-4.9*,0.0086,0.007,0.03,0.0064,0.02,0.0093
CCOc1ccc2nc(COC(=O)c3ccncc3)c(C(=O)c3ccccc3)[n+]([O-])c2c1,-11,x,x,4,-0.09,x,x,x,x,x,x,x
C=CCNc1nc(C(=O)OCC(=O)Nc2c(Cl)cccc2C(F)(F)F)cs1,x,x,x,-1,x,x,x,x,x,x,x,x
COc1ccc(N2CCN(C(=O)CSc3nc4[nH]ncc4c(=O)n3-c3cccc4ccccc34)CC2)cc1,3,11,i,11,0.27,-4.4*,0.0059,0.0064*,0.026*,0.0072,0.015*,0.011
CC(C)CC(=O)NC(c1cccs1)c1ccc2cccnc2c1O (centres undefined),4,0,i,u,-2.5,1.4,x,x,x,x,x,x
COC(=O)c1nccc2c1[nH]c1ccccc12,x,x,x,-18,x,x,x,x,x,x,x,x
COc1ccc(CCNC(=O)COC(=O)CCC(=O)c2ccc(F)cc2)cc1OC,5,-11,i,-3,-0.33,-0.83,x,x,x,x,x,x
O=C(N/N=C/c1ccc[nH]1)c1sc2ccccc2c1Cl,-4,14,i,11,0.24,9.7*,0.014*,0.094*,0.029,0.024*,0.05*,0.011*
Cc1ccc(C(=O)/C=C/Nc2ccccc2C(N)=O)cc1,4,10,i,1,0.18,-3.3*,0.017,0.0065*,u,0.007,0.015,0.01
CCC(=O)c1cc(F)c(N2CCN(C(=O)Cc3ccccc3)CC2)cc1C,17,0,i,-1,0.52,-2.9*,0.0074,0.0053,0.033,0.0074,0.018*,u
O=C(NC(=S)Nc1ccccc1N1CCCC1)c1ccc(F)cc1,6,50,i,-9,0.28,16*,0.018*,0.05*,0.035,0.048*,0.039*,0.015*
COc1ccc(S(=O)(=O)NCCN2CCNC2=O)cc1OC,x,x,x,1,-0.14,0.039,x,x,x,x,x,x
Cc1ccc(-n2c3c(c(=O)[nH]c2=O)C(NS(=O)(=O)c2ccc(C)cc2)(C(F)(F)F)C(=O)N3)cc1 (centres undefined),13,-6,i,0,-0.09,0.025,x,x,x,x,x,x
O=C(CSc1nc2cc(Cl)ccc2s1)c1ccco1,1,3,i,-4,0.4,13*,0.025*,0.036*,0.043*,0.03*,0.036*,0.033*
COc1cc2[nH]c(=S)n(C3CCCC3)c(=O)c2cc1OC,-2,1,i,1,-0.65,24*,u,0.043*,0.029,0.017*,0.038*,0.01*
CC(=O)c1cccc(NC(=S)NC(=O)c2ccccc2)c1,x,10,i,-18,0,4.5*,0.0065,0.02*,0.032,0.018*,u,0.016*
COc1ccc(CN2C(=O)CNC2=S)cc1,x,x,x,1,x,x,x,x,x,x,x,x
CCOc1ccc2nc(NC(=O)Nc3ccccc3)sc2c1,-9,-23,i,-17,x,x,x,x,x,x,x,x
CC(C)NC(=S)N=Nc1c(O)[nH]c2ccc(C(C)C)cc12,4,13,i,9,-1.6,4.1*,0.0079,0.013*,0.032,0.015*,u,0.014*
CSCc1ccc(C(=O)NC(C)c2cnn(-c3ccccn3)c2C)o1 (centres undefined),x,x,x,-2,x,x,x,x,x,x,x,x
SMILES,Rad51 HR inh,WT yeast gro inh,Autophagy HCS,SKKanGAS inh,Ins promoter up,Cl transport mod,KCC2 sec1,KCC2 bumet counter,KCC2 sec2,HEK counter1,KCC2 ouabain,HEK293 Tl flux2
CNC(=S)N(Cc1cc2cc(OC)c(OC)cc2[nH]c1=O)C1CCCC1,3,-9,i,-6,x,-4.2*,0.0094,0.0061,0.031,u,0.019,0.0098
O=C(N/C(=C\c1ccc(Br)cc1)C(=O)N1CCOCC1)c1ccc([N+](=O)[O-])cc1,x,x,x,-4,x,x,x,x,x,x,x,x
O=C(NC(=S)N1CCCCCC1)c1ccccc1Cl,31,-15,i,-6,0.26,23*,0.025*,0.054*,0.038,0.024*,0.048*,0.014*
Cc1ccc(-n2ncc3c2CC(C)(C)CC3NC(=O)CCCN2CCCCC2=O)cc1 (centres undefined),x,x,x,-5,x,x,x,x,x,x,x,x
CC(C)C(=O)NC(c1cccc([N+](=O)[O-])c1)c1ccc2cccnc2c1O (centres undefined),x,x,x,24,x,x,x,x,x,x,x,x
O=C(Nc1cccc(C(F)(F)F)c1)c1ccco1,1,10,i,-5,0.05,-0.87,x,x,x,x,x,x
CCc1ccccc1NC(=S)NNC(=O)c1ccccc1Cl,22,3,i,27,0.1,3.2*,0.017,0.012*,0.03,0.011*,0.019,0.014*
CN(c1ccccc1)S(=O)(=O)c1ccc(Cl)c(C(=O)Nc2ccc(N3CCOCC3)cc2)c1,-12,0,i,-2,-1,-2.7*,0.006,0.0062,0.029,0.0064,0.017,0.0094
Cc1c(C(=O)OCc2ccc(F)cc2)sc2nc3n(c(=O)c12)CCC3,x,x,x,13,x,x,x,x,x,x,x,x
CSCCC(N=C(NS(=O)(=O)c1ccc(C)cc1)c1ccccc1)C(=O)O (centres undefined),x,x,x,5,0.06,-0.0045,x,x,x,x,x,x
CC(C#N)Sc1ncnc2sc3c(c12)CCC3 (centres undefined),4,-15,i,0,-0.25,4.2*,u,0.032*,0.033,0.017*,0.022,0.013*
